Source: publication PMC11566320 (Current Research in Pharmacology and Drug Discovery, 2024)
Like-named read-outs stand apart in the source and are kept apart here.

Legend:
[1] = system: cancerous cells compared to the non-cancerous MCs; conditions: ref Khoury et al. (2022); cited from earlier work
mice = conditions: cited from earlier work
HaCaT-II-4 cells [2] = experiment: Quantification of cellular uptake by ICP-MS; type: cell-based, human; conditions: 3 μM, maximum at 24 h
HaCaT-II-4 cells [3] = experiment: Cellular fractionation / intracellular distribution by ICP-MS; type: cell-based, human; conditions: 3 μM, 24 h
In short: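 HaCaT-II-4 cells adhered overnight at 37 °C, 5% CO2, then treated with 3 μM for 24 h. Washed thrice in cold PBS, trypsinised, pelleted (350 g, 5 min, 4 °C) and washed in PBS. Kit buffers gave the cytoplasmic fraction (on ice 5 min, 500 g), the membrane/organelle fraction (on ice 5 min, 8000 g) and a nuclear/cytoskeletal pellet. Results are % platinum per fraction; three independent experiments in triplicate, mean ± SEM.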

[4] = system: DMBA/TPA-induced skin tumors in BALB/c mice; experiment: DMBA/TPA induced skin carcinogenesis mouse model; type: in vivo; conditions: IP weekly; P-PENT 5 and 15 mg/kg, P-HEX 5, 15, 25 mg/kg, cisplatin 2.5 mg/kg
HaCaT-II-4 cells [5] = experiment: Cell death analysis by flow cytometry; type: cell-based, human; conditions: 3 μM
In short: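 HaCaT-II-4 cells plated at 10^5 cells/ml in 6-well plates, adhered overnight, then exposed to 3 μM test compound for 48 or 72 h at 37 °C, 5% CO2, with a positive control. Harvested cells resuspended in Guava Nexin reagent (Annexin V-PE/7-AAD), 10 min in the dark. Flow cytometry on FL1-H vs FL2-H gave % early apoptosis, late apoptosis and necrosis. Three independent experiments in triplicate; mean ± SEM.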

HaCaT-II-4 cells [6] = experiment: Cytotoxicity, WST-1 cell viability assay; type: cell-based, human; conditions: read-out: IC50 against HaCaT-II-4 cells, 72 h post-treatment
In short: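 HaCaT-II-4 cells (passage 15) in DMEM with 10% FBS and 1% penicillin-streptomycin were seeded at 10,000 cells/100 μL per well. They were exposed for 72 h to 3-fold serial dilutions, 0.023–150 μM. Medium was replaced with fresh DMEM plus WST-1 for 4 h at 37 °C, and absorbance was read at 450 nm for viability. Three independent trials, each in triplicate; mean ± SEM.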

BALB/c mice = experiment: Preliminary cisplatin treatment in BALB/c mice; type: in vivo; conditions: 5 mg/kg dose, after few weeks of treatment, preliminary data
[7] = of body weight in mice, ref O'Dwyer et al., 1985, Korst et al., 1997

COc1ccnc2c1ccc1c(OC)ccnc12.NC1CCCCC1N.O=[N+]([O-])[O-].O=[N+]([O-])[O-].[OH-].[OH-].[Pt+4] [47OMESS(IV)]
greater selectivity toward the cancerous cells compared to the non-cancerous MCs [1]: 17–22 fold

N.N.O=C([O-])C1(C(=O)[O-])CCC1.[Pt+2] [Carboplatin]
MTD as platinum (mice; [7]): 31.53 mg Pt/Kg

O=C1[O][Pt]2([NH][C@@H]3CCCC[C@H]3[NH]2)[O]C1=O [Oxaliplatin]
MTD as platinum (mice; [7]): 9.82 mg Pt/Kg

N.N.[Cl][Pt][Cl] [Cisplatin]
maximum cellular uptake (HaCaT-II-4 cells [2]): 380 nmol/10^6 cells | accumulation in cytoplasmic fraction (CF) (HaCaT-II-4 cells [3]): 38% | accumulation in membrane and organelle (MO) fraction (HaCaT-II-4 cells [3]): 47% | accumulation in nuclear and cytoskeletal (NC) fraction (HaCaT-II-4 cells [3]): 15% | week from which tumor volume was significantly decreased compared to control [4]: 4 week | necrosis (HaCaT-II-4 cells [5]; 48 or 72 h): No evidence of significant necrosis | early and late apoptosis compared to the negative control (HaCaT-II-4 cells [5]; 48 h and 72 h): significant (p < 0.0001) increase in both early and late apoptosis | IC50 (HaCaT-II-4 cells [6]): 6.7 ± 0.76 µM | mortality (BALB/c mice): causes significant mortality | MTD as platinum (mice; BALB/c mice, ref Aston et al. (2017)): 3.9 mg Pt/Kg
